In data set [1] the test system is Mycobacterium tuberculosis. The experiment in a line: Antibacterial activity against pan-sensitive Mycobacterium tuberculosis H37Rv ATCC 27294 measured after 7 days by resazurin dye based assay. It is filed as functional. The following applies: H37Rv ATCC 27294, 168 h, time 7 day. The gist of the method: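 Resazurin reduction microplate assay (REMA) in Middlebrook 7H9 broth with 10% ADC and 5% DMSO. Compounds come from 2 mg/mL DMSO stocks and are 2-fold serially diluted, top concentration 0.08–40 μg/mL depending on solubility. MIC is the lowest concentration preventing the blue-to-pink colour change. Three independent experiments; the reported value is the modal or the highest value.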

Data set [2] deals with T1, Enoyl-[acyl-carrier-protein] reductase [NADH] (Mycobacterium tuberculosis, UniProt P9WGR1).
T1 sequence (P9WGR1 whole entry): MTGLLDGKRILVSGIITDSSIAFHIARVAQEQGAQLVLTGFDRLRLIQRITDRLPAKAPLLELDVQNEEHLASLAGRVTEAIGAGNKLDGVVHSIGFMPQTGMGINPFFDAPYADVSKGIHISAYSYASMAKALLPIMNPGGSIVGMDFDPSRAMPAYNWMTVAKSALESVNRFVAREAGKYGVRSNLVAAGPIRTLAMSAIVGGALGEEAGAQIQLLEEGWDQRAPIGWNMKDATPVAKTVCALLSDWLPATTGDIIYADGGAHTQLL
Put plainly: Inhibition of Mycobacterium tuberculosis InhA-catalysed chemical reaction in presence of NADH measured for 1 min by UV/Visible spectrophotometry. The gist of the method:
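Recombinant MtInhA reaction at 25 °C in 100 mM Pipes pH 7.0, started by adding 2.2 μM enzyme and followed for 1 min. Substrate is DD-CoA, made from 2-trans-dodecenoic acid and CoA.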

In data set [3] the test system is Mycobacterium tuberculosis. Put plainly: Antibacterial activity against Mycobacterium tuberculosis H37Rv ATCC 27294 infected in CF-1 mouse assessed as reversal of bacterial growth in spleen at 300 uM/kg, po administered daily for 14 days starting from 7 days post infection. It is filed as functional, organism-based. The following applies: time 14.0 day. The method, boiled down: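 Mice treated by gavage from 7 days post-infection for 14 days, daily, at 300 or 450 μM/kg. Lungs and spleen homogenized in saline and plated for CFU. Comparisons are against vehicle and early-control groups.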

Data set [4] can be described thus: Selectivity index, ratio of CC50 for African green monkey Vero cells by MTT assay to MIC for pan-sensitive Mycobacterium tuberculosis H37Rv ATCC 27294. Format: toxicity, cell-based. The following applies: read-out: Selectivity Index. In general terms: Tetrazolium dyes change colour on reduction, which living cells bring about.
Data set [5] is described as follows: Selectivity index, ratio of CC50 for human HepG2 cells by neutral red uptake assay to MIC for pan-sensitive Mycobacterium tuberculosis H37Rv ATCC 27294. Format: toxicity. The following applies: read-out: Selectivity Index.
Data set [6] in a line: Cytotoxicity against African green monkey Vero cells assessed as reduction in cell viability incubated for 72 hrs by MTT assay. Format: toxicity, cell-based. The following applies: chlorocebus sabaeus. The method, boiled down: (§1)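 Cells grown in DMEM with 10% FBS. HepG2 seeded at 4 × 10³ and Vero at 2 × 10³ cells/well, 24 h before dosing. Compounds at 1, 5 and 20 μM in 1% DMSO for 72 h at 37 °C, 5% CO2. MTT readout: 5 mg/mL reagent for 4 h, absorbance at 595 nm. Neutral red readout: 25 μg/mL dye for 3 h, then acid-ethanol desorb. Viability is expressed relative to 1% DMSO controls.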

A short description of data set [7]: Cytotoxicity against human HepG2 cells assessed as reduction in cell viability incubated for 72 hrs by MTT assay. Format: toxicity, cell-based. The method, boiled down: as §1
Data set [8] is described as follows: Selectivity index, ratio of CC50 for African green monkey Vero cells by neutral red uptake assay to MIC for pan-sensitive Mycobacterium tuberculosis H37Rv ATCC 27294. It is filed as toxicity, cell-based. The following applies: read-out: Selectivity Index.
The target in data set [9] is T1, Enoyl-[acyl-carrier-protein] reductase [NADH]. The experiment in a line: Noncompetitive inhibition of Mycobacterium tuberculosis InhA using DD-CoA as substrate assessed as inhibition constant for enzyme-inhibitor binary complex in presence of varying concentrations of NADH by double reciprocal plot analysis.
Data set [10] is described as follows: Selectivity index, ratio of CC50 for human HepG2 cells by MTT assay to MIC for pan-sensitive Mycobacterium tuberculosis H37Rv ATCC 27294. It is filed as toxicity. The following applies: read-out: Selectivity Index.
Data set [11] addresses T2, Enoyl-[acyl-carrier-protein] reductase [NADH] (Mycobacterium tuberculosis) (UniProt P9WGR1).
T2 sequence (whole entry): T1 sequence (P9WGR1 whole entry)
Put plainly: Time dependent inhibition of Mycobacterium tuberculosis InhA.

For data set [12], the target named is T1, Enoyl-[acyl-carrier-protein] reductase [NADH]. The experiment in a line: Competitive inhibition of Mycobacterium tuberculosis InhA using varying concentrations of DD-CoA as substrate assessed as inhibition constant for enzyme-inhibitor binary complex in presence of NADH by Lineweaver-Burk plot analysis. The gist of the method: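 Steady-state kinetics with recombinant MtInhA in 100 mM Pipes pH 7.0 at 25 °C. NADH fixed at 60 μM, DD-CoA varied 15–135 μM, inhibitor at fixed-varied levels of 0.2–4 μM. Kis is fitted to the competitive inhibition equation.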

Data set [13] shares this target. Put plainly: Noncompetitive inhibition of Mycobacterium tuberculosis InhA using DD-CoA as substrate assessed as inhibition constant for enzyme-substrate-inhibitor ternary complex in presence of varying concentrations of NADH by double reciprocal plot analysis.
Data set [14] has as its target T2, Enoyl-[acyl-carrier-protein] reductase [NADH] (Mycobacterium tuberculosis). Put plainly: Binding affinity to Mycobacterium tuberculosis InhA assessed as gibbs free energy change at 250 uM in presence of NADH by fluorescence spectroscopy. The method, boiled down: (§2)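 Titration of pre-formed MtInhA:NADH complex (2 mL of 3 μM enzyme with 20 μM NADH), adding microliter aliquots of 250 μM ligand stock with dilution kept ≤1%. Intrinsic fluorescence read at 295 nm excitation, 310–500 nm emission. Temperatures 15, 20, 25 and 30 °C. KD is fitted to a hyperbolic isotherm. ΔH°, ΔS° and ΔG° come from van't Hoff analysis of KD across temperatures.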

Data set [15] in a line: Cytotoxicity against human HepG2 cells assessed as reduction in cell viability incubated for 72 hrs by neutral red uptake assay. It is filed as toxicity, cell-based. The method, boiled down: as §1
Data set [16] is described as follows: Cytotoxicity against African green monkey Vero cells assessed as reduction in cell viability incubated for 72 hrs by neutral red uptake assay. It is filed as toxicity, cell-based. The following applies: chlorocebus sabaeus. The gist of the method:
as §1

For data set [17], the target named is T2, Enoyl-[acyl-carrier-protein] reductase [NADH] (Mycobacterium tuberculosis). Put plainly: Binding affinity to Mycobacterium tuberculosis InhA assessed as change in enthalpy at 250 uM in presence of NADH by fluorescence spectroscopy.
For data set [18], the target named is T1, Enoyl-[acyl-carrier-protein] reductase [NADH]. The experiment in a line: Binding affinity to Mycobacterium tuberculosis InhA assessed as dissociation constant at 250 uM at 25 degreeC in presence of NADH by fluorescence spectroscopy. The method, boiled down: as §2
Data set [19] addresses T2, Enoyl-[acyl-carrier-protein] reductase [NADH] (Mycobacterium tuberculosis). Put plainly: Binding affinity to Mycobacterium tuberculosis InhA assessed as change in entropy at 250 uM in presence of NADH by fluorescence spectroscopy.

SMILES strings stand for the structures. ≈ marks a conversion by molar mass, not a printed value. Calls of active or inactive are those of the source. No cut-off for these calls is given here.

The text below walks through data of ChEMBL document CHEMBL5385869, “Novel 4-aminoquinolines: Synthesis, inhibition of the Mycobacterium tuberculosis enoyl-acyl carrier protein reductase, antitubercular activity, SAR, and preclinical evaluation” (Eur J Med Chem, 2023).

On to `COc1ccc2nc(C)cc(Nc3ccc(N4CCCCC4)cc3)c2c1`, for which, in data set [1], 3.6 µM (≈ 1.25 µg/mL) was the least that counted as inhibitory (MIC). In [2], the IC50 – broadly, the concentration that gives 50% inhibition – turned out to be 4.7 µM.
For `Cc1cc(Nc2ccc(N3CCCCC3)cc2)c2cc(N(C)C)ccc2n1` the same measures were 6.9 µM (≈ 2.49 µg/mL) and 20 µM.
For `CCc1cc(Nc2ccc(N3CCCCC3)cc2)c2cc(Cl)ccc2n1` the same measures were 1.7 µM (≈ 0.622 µg/mL) and 2.9 µM.
For `CCCc1ccc(Nc2cc(C)nc3ccc(C(=O)OCC)cc23)cc1` the same measures were 14.3 µM (≈ 4.98 µg/mL) and 19.6 µM.
In the case of `Cc1ccc2nc(C)cc(Nc3ccc(N4CCCCC4)cc3)c2c1`, in data set [1], the MIC (as a rule, the least concentration at which growth counts as inhibited) was found to be 7.5 µM (≈ 2.49 µg/mL). For the same compound, the half-inhibitory concentration (IC50) in [2] came out at 17.2 µM.
For `CCOC(=O)c1ccc2nc(C)cc(Nc3ccc(-n4cnc5ccccc54)cc3)c2c1` the same measures were more than 47.3 µM and 42.1 µM.
For `CCCCc1ccc(Nc2cc(C)nc3ccc(C(=O)OCC)cc23)cc1` the same measures were 6.9 µM (≈ 2.5 µg/mL) and 11.2 µM.
Turning to `CCOc1ccc2nc(C)cc(Nc3ccc(N4CCCCC4)cc3)c2c1`, in [1], the MIC is 6.9 µM (≈ 2.49 µg/mL). In data set [2], the IC50 came out at 9.5 µM.
For `Cc1cc(Nc2ccc(N3CCCC3CO)cc2)c2cc(Br)ccc2n1` (stereo not given) the same measures were 12.1 µM (≈ 4.99 µg/mL) and more than 50 µM.
For `CCOC(=O)c1ccc2nc(C)cc(Nc3ccc(N4CCCC4)cc3)c2c1` the same measures were 13.3 µM (≈ 4.99 µg/mL) and 21.7 µM.
For `CCc1cc(Nc2ccc(N3CCCCC3)cc2)c2cc(Br)ccc2n1` the same measures were 0.75 µM (≈ 0.308 µg/mL) and 1.54 µM.
With `Cc1cc(Nc2ccc(N3CCCCC3)cc2)c2cc(C#N)ccc2n1`, 14.6 µM (≈ 5 µg/mL) was the least that counted as inhibitory in [1] (MIC). Besides, the IC50 in data set [2] is 19.6 µM.
Take `CC[C@@H](CO)NCCN[C@@H](CC)CO`: the outcome in data set [3] was inactive.
In turn, `CCOC(=O)c1ccc2nc(C)cc(Nc3ccc(N4CCN(Cc5ccccc5)CC4)cc3)c2c1` gave an MIC in data set [1] of 10.4 µM (≈ 5 µg/mL). Besides, in data set [2], the IC50 is 26.2 µM.
For the compound `Cc1cc(Nc2ccc(N3CCC(C)CC3)cc2)c2cc(Br)ccc2n1`, the selectivity ratio in data set [4] came out at 13.8; in data set [5] it was 17.4; in data set [8], 8.9; in data set [10], 7.6. Also, the lowest concentration to inhibit growth in [1] (MIC) was 0.7 µM (≈ 0.287 µg/mL). For the same compound, the CC50 (usually the concentration giving 50% cytotoxicity) at 72 h in data set [6] is 9.7 µM; in data set [7], 5.3 µM; in data set [15], 12.2 µM; in [16] it was 6.2 µM. Also, the Ki (commonly a measure of affinity in units of concentration, obtained from inhibition or displacement) in [9] stood at 0.72 µM; in data set [12] it was 0.79 µM; in [13] it was 0.69 µM. The TDI result in data set [11] is “inactive”. For the same compound, the IC50 in data set [2] amounted to 1.4 µM. In addition, the deltaG in data set [14] was -8 kcal/mol. Also, the deltaH in data set [17] was -5.6 kcal/mol. In addition, the dissociation constant (Kd) (usually a measure of binding affinity in units of concentration) in data set [18] is 1.25 µM. Besides, the deltaS in data set [19] came out at 8.3 cal/mol/K.
In data set [1], `CCOC(=O)c1ccc2nc(C)cc(Nc3ccc(N4CCOCC4)cc3)c2c1` had an MIC of 51.1 µM (≈ 20 µg/mL). The IC50 in [2] was 19.5 µM.
For `CCOC(=O)c1ccc2nc(C)cc(Nc3ccc(-n4cccn4)cc3)c2c1` the same measures were more than 6.7 µM and 8 µM.
In the case of `CCOC(=O)c1ccc2nc(C)cc(Nc3ccc(C(=O)N4CCCC4)cc3)c2c1`, the MIC in data set [1] is more than 49.6 µM. Moreover, the IC50 in [2] was 44.5 µM.
For `CCOC(=O)c1ccc2nc(C)cc(Nc3ccc(N4CCSCC4)cc3)c2c1` the same measures were more than 12.3 µM and more than 50 µM.
For `Cc1cc(Nc2ccc(N3CCCCC3)cc2)c2cc(C(C)C)ccc2n1` the same measures were 6.9 µM (≈ 2.48 µg/mL) and 8.2 µM.
In data set [1], `Cc1cc(Nc2ccc(-n3cccn3)cc2)c2cc(Br)ccc2n1` came in with an MIC of 3.3 µM (≈ 1.25 µg/mL). Further, the IC50 in data set [2] was determined as 4.85 µM.
For `CCOC(=O)c1ccc2nc(C)cc(Nc3ccc(CC)cc3)c2c1` the same measures were 29.9 µM (≈ 10 µg/mL) and 41.3 µM.
The compound `CO[C@H]1/C=C/O[C@@]2(C)Oc3c(C)c(O)c4c(O)c(c(/C=N/N5CCN(C)CC5)c(O)c4c3C2=O)NC(=O)/C(C)=C\C=C\[C@H](C)[C@H](O)[C@@H](C)[C@@H](O)[C@@H](C)[C@H](OC(C)=O)[C@@H]1C` [RIFAMPIN] had an MIC in [1] of 0.05 µM (≈ 0.0411 µg/mL).
Take `CCOC(=O)c1ccc2nc(C)cc(Nc3ccc(N4CCC(C)CC4)cc3)c2c1`: inhibition of growth in [1] (MIC) required 6.2 µM (≈ 2.5 µg/mL). In addition, the IC50 in data set [2] turned out to be 10.9 µM.
For `Cc1cc(Nc2ccc(N3CCCCC3)cc2)c2cc([N+](=O)[O-])ccc2n1` the same measures were 6.9 µM (≈ 2.5 µg/mL) and 18.6 µM.
Regarding `Cc1cc(Nc2ccc(N3CCC(c4ccccc4)CC3)cc2)c2cc(Br)ccc2n1`, in [1], the MIC was found to be 1.33 µM (≈ 0.628 µg/mL). Also, the IC50 in data set [2] is more than 50 µM.
For `CCOC(=O)c1ccc2nc(C)cc(Nc3ccc(CN4CCCCC4)cc3)c2c1` the same measures were 49.6 µM (≈ 20 µg/mL) and more than 50 µM.
`Cc1cc(Nc2ccc(N3CCCCC3)cc2)c2cc(F)ccc2n1`: the MIC in data set [1] came to 14.9 µM (≈ 5 µg/mL). The IC50 in data set [2] turned out to be 38.3 µM.
